# Measured values pooled from the literature.
# Each line is one published result; the experiments were not run side by side.
# Target: Protein-tyrosine kinase 6 (PTK6, Homo sapiens, UniProt Q13882)
Structure (SMILES),assay,setting,remaining binding
CN(C)c1ncc(F)c(-c2cnn3ncccc23)n1,binding,1 µM,99%
O=C(c1ccc(Nc2nccc(-c3cc4ccccc4s3)n2)cc1)N1CCC(N2CCCC2)CC1,"binding, competition with immobilised ligand",1 µM,65%
C[C@@H](c1ccc(-n2cnc3c(N)ncnc32)cc1)N1CCc2nn(C)c(Cc3ccccc3)c2C1=O,"binding, competition with immobilised ligand",0.1 µM,62%
COc1cnc(Nc2cccc(S(N)(=O)=O)c2)nc1N1CCN(c2ccccc2)C(=O)C1,"binding, competition with immobilised ligand",1 µM,100%
O=C(NCCCN1CCOCC1)c1ccc(Nc2ncc(Cl)c(-c3ccc(Cl)s3)n2)cc1,"binding, competition with immobilised ligand",1 µM,100%
F[C@@H]1CCN(c2nccc(-c3cnn4ncccc34)n2)C1,binding,1 µM,89%
COc1cc(-c2cn(C3CCc4c(F)cccc4N(CC(F)(F)F)C3=O)nn2)ccc1-n1cnc(C)c1 (stereo not drawn),"cell-free assay, competition with immobilised ligand",1 µM,100%
C=CC(=O)N1CCC(C(=O)NCC(=O)N2CCN(c3nc(-c4cnc(N)nc4C(F)F)nc(N4CCOCC4)n3)CC2)CC1,"binding, competition with immobilised ligand",1 µM,100%
O=C(NCC1CCOCC1)c1n[nH]cc1NC(=O)c1c(F)cccc1F,"binding, competition with immobilised ligand",1 µM,100%
COc1ncc2cc3ccccc3nc2c1C#N,"cell-free assay, competition with immobilised ligand",5 µM,100%
COc1ccnn2ncc(-c3ccnc(N(C)C)n3)c12,binding,1 µM,100%
CCC(=O)N[C@@H]1CC[C@H](C(=O)N(C)c2ccc(-c3nc4ccccc4o3)cc2)C1,"cell-free assay, competition with immobilised ligand",1 µM,90%
CN(C)c1nccc(-c2cnn3ncccc23)n1,binding,1 µM,100%
Cc1c(NC(=O)c2cc(C(N)=O)nc3cc(F)ccc23)c(C(F)(F)F)nn1Cc1ccc(C#N)cc1,"cell-free assay, competition with immobilised ligand",1 µM,100%
CC1CCCN1c1nccc(-c2cnn3ncccc23)n1 (stereo not drawn),binding,1 µM,89%
CS(=O)(=O)NCC[C@H](NC(=O)c1cncc2c1cnn2-c1ccc(F)cc1)c1ccnc(S(C)(=O)=O)c1,"cell-free assay, competition with immobilised ligand",1 µM,96%
c1cncc(-c2cccc(Nc3nccc(NC4CCCCC4)n3)c2)c1,"binding, competition with immobilised ligand",10 µM,80%
O=C1NC(c2ccccn2)Sc2ccccc21 (stereo not drawn),"cell-free assay, competition with immobilised ligand",1 µM,100%
C[C@@H]1CCN(c2nccc(-c3cnn4ncccc34)n2)C1,binding,1 µM,100%
CN([C@@H]1CCc2c(CC(=O)O)c3cc(S(C)(=O)=O)ccc3n2C1)S(=O)(=O)c1ccc(F)cc1,"cell-free assay, competition with immobilised ligand",1 µM,92%
O=C(NCCCN1CCOCC1)c1ccc(Nc2nccc(-c3cc4ccccc4s3)n2)cc1,"binding, competition with immobilised ligand",1 µM,79%
